From ChEMBL document CHEMBL4196022, “Alkynyl-containing phenylthiazoles: Systemically active antibacterial agents effective against methicillin-resistant Staphylococcus aureus (MRSA)” (Eur J Med Chem, 2018)
In brackets after ≈: the same amount, converted by molar mass. Activity calls are given as the source filed them. The rule behind the calls is not given here. Positions of bridges follow the written chain, without caps; N, C: chain ends. Non-standard residues stand in square brackets, D forms with d. Residues, ends and D or L forms follow the SMILES beside them. *: point of attachment. Ileψ(thiazoline)Cys = CC[C@H](C)[C@H](N)C1=N[C@H](C(=O)*)CS1; dOrn = NCCC[C@@H](N)C(=O)O

Legend:
[1] = test system: Staphylococcus aureus; assay: Antibacterial activity against methicillin-resistant Staphylococcus aureus NRS107 after 20 hrs by broth microdilution assay; assay type: functional; settings: NRS107, 20 h
Procedure, shortened: (§1)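 Broth microdilution per CLSI in cation-adjusted Mueller Hinton broth. Compounds serially diluted, in triplicate. Incubation at 37 °C for at least 20 hours. MIC taken as the lowest concentration with no visible bacterial growth.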

[2] = test system: Staphylococcus aureus; assay: Antibacterial activity against methicillin-resistant Staphylococcus aureus USA300 after 20 hrs by broth microdilution assay; assay type: functional; settings: USA300, 20 h; procedure, shortened: as §1
[3] = test system: Staphylococcus aureus; assay: Bactericidal activity against methicillin-resistant Staphylococcus aureus USA300 up to 18 hrs by broth microdilution assay; assay type: functional; settings: USA300, 18 h, read-out: MBC99.9
[4] = test system: Staphylococcus aureus; assay: Bactericidal activity against methicillin-resistant Staphylococcus aureus NRS107 up to 18 hrs by broth microdilution assay; assay type: functional; settings: NRS107, 18 h, read-out: MBC99.9
[5] = test system: Staphylococcus aureus; assay: Antibacterial activity against methicillin-resistant Staphylococcus aureus NRS119 after 20 hrs by broth microdilution assay; assay type: functional; settings: NRS119, 20 h; procedure, shortened: as §1
[6] = test system: Staphylococcus aureus; assay: Bactericidal activity against methicillin-resistant Staphylococcus aureus NRS119 up to 18 hrs by broth microdilution assay; assay type: functional; settings: NRS119, 18 h, read-out: MBC99.9
[7] = test system: Staphylococcus aureus; assay: Antibacterial activity against methicillin-resistant Staphylococcus aureus NRS123 (USA400) after 20 hrs by broth microdilution assay; assay type: functional; procedure, shortened: as §1
[8] = test system: Staphylococcus aureus; assay: Bactericidal activity against methicillin resistant Staphylococcus aureus NRS123 (USA400) up to 18 hrs by broth microdilution assay; assay type: functional; settings: read-out: MBC99.9
[9] = test system: Staphylococcus aureus; assay: Antibacterial activity against vancomycin-resistant Staphylococcus aureus VRS10 after 20 hrs by broth microdilution assay; assay type: functional; settings: VRS10, 20 h; procedure, shortened: as §1
[10] = test system: Staphylococcus aureus; assay: Bactericidal activity against methicillin resistant vancomycin-resistant Staphylococcus aureus VRS10 up to 18 hrs by broth microdilution assay; assay type: functional; settings: VRS10, 18 h, read-out: MBC99.9
[11] = test system: Staphylococcus aureus; assay: Antibacterial activity against vancomycin-resistant Staphylococcus aureus VRS11a after 20 hrs by broth microdilution assay; assay type: functional; procedure, shortened: as §1
[12] = test system: Staphylococcus aureus; assay: Bactericidal activity against methicillin resistant vancomycin-resistant Staphylococcus aureus VRS11a up to 18 hrs by broth microdilution assay; assay type: functional; settings: read-out: MBC99.9
[13] = test system: Staphylococcus aureus; assay: Antibacterial activity against vancomycin-resistant Staphylococcus aureus VRS12 after 20 hrs by broth microdilution assay; assay type: functional; settings: VRS12, 20 h; procedure, shortened: as §1
[14] = test system: Staphylococcus aureus; assay: Bactericidal activity against methicillin resistant vancomycin-resistant Staphylococcus aureus VRS12 up to 18 hrs by broth microdilution assay; assay type: functional; settings: VRS12, 18 h, read-out: MBC99.9
Procedure, shortened: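 MBC set up from the MIC plates. Aliquots from wells with no growth spotted onto tryptic soy agar and incubated at 37 °C for at least 18 hours. MBC taken as the lowest concentration giving 99.9% inhibition of bacterial growth.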

[15] = test system: Staphylococcus aureus; assay: Potency index, ratio of vancomycin MIC to compound MIC for antibacterial activity against vancomycin-resistant Staphylococcus aureus VRS10; assay type: functional
[16] = test system: Staphylococcus aureus; assay: Potency index, ratio of vancomycin MIC to compound MIC for antibacterial activity against vancomycin-resistant Staphylococcus aureus VRS11a; assay type: functional
[17] = test system: Staphylococcus aureus; assay: Potency index, ratio of vancomycin MIC to compound MIC for antibacterial activity against vancomycin-resistant Staphylococcus aureus VRS12; assay type: functional
[18] = test system: Staphylococcus aureus; assay: Ratio of MBC to MIC for methicillin-resistant Staphylococcus aureus USA300; assay type: functional
Procedure, shortened: (§2)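 MBC/MIC ratio. […] MBC by plating no-growth wells onto tryptic soy agar at 37 °C for at least 18 h; taken as the concentration giving 99.9% growth inhibition.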

[19] = test system: Staphylococcus aureus; assay: Ratio of MBC to MIC for methicillin-resistant Staphylococcus aureus NRS107; assay type: functional; procedure, shortened: as §2
[20] = test system: Staphylococcus aureus; assay: Ratio of MBC to MIC for methicillin-resistant Staphylococcus aureus NRS119; assay type: functional; procedure, shortened: as §2
[21] = test system: Staphylococcus aureus; assay: Ratio of MBC to MIC for methicillin-resistant Staphylococcus aureus NRS123 (USA400); assay type: functional; procedure, shortened: as §2
[22] = test system: Staphylococcus aureus; assay: Ratio of MBC to MIC for vancomycin-resistant Staphylococcus aureus VRS10; assay type: functional; procedure, shortened: as §2
[23] = test system: Staphylococcus aureus; assay: Ratio of MBC to MIC for vancomycin-resistant Staphylococcus aureus VRS11a; assay type: functional; procedure, shortened: as §2
[24] = test system: Staphylococcus aureus; assay: Ratio of MBC to MIC for vancomycin-resistant Staphylococcus aureus VRS12; assay type: functional; procedure, shortened: as §2
[25] = test system: Staphylococcus aureus; assay: Bactericidal activity against methicillin-resistant Staphylococcus aureus USA300 assessed as reduction in bacterial load at 4 times MIC after 4 hrs by time kill assay relative to control; assay type: functional
[26] = test system: Staphylococcus aureus; assay: Bactericidal activity against methicillin-resistant Staphylococcus aureus USA300 assessed as reduction in bacterial load at 4 times MIC after 12 hrs by time kill assay relative to control; assay type: functional
[27] = test system: Staphylococcus aureus; assay: Bactericidal activity against methicillin-resistant Staphylococcus aureus USA300 assessed as reduction in bacterial load at 4 times MIC after 24 hrs by time kill assay relative to control; assay type: functional
[28] = test system: J774; assay: Cytotoxicity against mouse J774 cells assessed as reduction in cell viability up to 16 ug/ml after 24 hrs by MTS assay; assay type: cell-based; settings: j774, 24 h
Procedure, shortened: (§3)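 J774 murine macrophages were grown in DMEM with 10% FBS at 37 °C, 5% CO2. Compounds were tested at 8, 16 and 32 μg/mL in triplicate for 24 h, with a DMSO-matched control. MTS was added for 4 h and absorbance read at 490 nm. Viability is given as % of DMSO control (mean ± SD); Student t-test with Holm-Sidak test.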

[29] = test system: Staphylococcus aureus; assay: Antibacterial activity against methicillin-resistant Staphylococcus aureus NRS123 (USA400) infected in mouse J774 cells at 16 ug/ml after 24 hrs; assay type: functional, organism-based
Procedure, shortened: (§4)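 J774 macrophages grown in DMEM with 10% FBS at 37 °C, 5% CO2. Infected with USA400 at MOI ~100:1 for 1 h, then washed with gentamicin 50 μg/mL. Treated in triplicate wells for 24 h, washed with gentamicin again and lysed with 0.1% Triton X-100. Lysate plated on tryptic soy agar for 18–22 h; CFU/mL counted.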

[30] = test system: HRT-18 cell line; assay: Cytotoxicity against human HRT18 cells assessed as reduction in cell viability up to 32 ug/ml after 2 hrs by MTS assay; assay type: cell-based; settings: hrt-18, 2 h
[31] = Selectivity index, ratio of toxic concentration for human HRT18 cells to MIC for methicillin-resistant Staphylococcus aureus; assay type: toxicity; settings: read-out: Selectivity Index
[32] = test system: Staphylococcus aureus; assay: Bactericidal activity against methicillin-resistant Staphylococcus aureus NRS123 (USA400) assessed as reduction in bacterial load at 4 times MIC after 8 hrs by time kill assay relative to control; assay type: functional
[33] = test system: J774; assay: Cytotoxicity against mouse J774 cells assessed as reduction in cell viability up to 8 ug/ml after 24 hrs by MTS assay; assay type: cell-based; settings: j774, 24 h; procedure, shortened: as §3
[34] = test system: Staphylococcus aureus; assay: Antibacterial activity against methicillin-resistant Staphylococcus aureus NRS123 (USA400) infected in mouse J774 cells at 8 ug/ml after 24 hrs; assay type: functional, organism-based; procedure, shortened: as §4
[35] = test system: Staphylococcus aureus; assay: Inhibition of UPPS/UPPP in vancomycin-resistant Staphylococcus aureus VRS10 assessed as potentiation of vancomycin-induced antibacterial activity by measuring fold reduction in vancomycin MIC at 0.5 times MIC preincubated for 30 mins followed by vancomycin addition measured after 20 to 22 hrs by broth microdilution assay relative to control
Procedure, shortened: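 VRS10 suspension pre-exposed to compound at ½ × MIC for 30 min at room temperature. […] Incubation at 37 °C for 20–22 h before the MIC was read; untreated bacteria served as control.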

[36] = target: T1, Undecaprenyl-diphosphatase (Escherichia coli (strain K12), UniProt P60932); assay: Inhibition of Escherichia coli UPPP expressed in Escherichia coli C41(DE3) using FPP as substrate preincubated for 15 mins followed by substrate addition measured after 20 mins by malachite green assay
T1 sequence (P60932 whole entry): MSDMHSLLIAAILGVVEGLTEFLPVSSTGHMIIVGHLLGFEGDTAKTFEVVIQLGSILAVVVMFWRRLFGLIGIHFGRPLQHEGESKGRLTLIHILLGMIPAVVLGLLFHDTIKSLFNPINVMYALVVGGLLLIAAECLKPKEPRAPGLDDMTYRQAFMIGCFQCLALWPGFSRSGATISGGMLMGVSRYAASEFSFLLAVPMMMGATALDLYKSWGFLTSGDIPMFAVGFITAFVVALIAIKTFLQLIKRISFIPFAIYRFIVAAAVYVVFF

SMILES	MIC [1] [µg/mL]	MIC [2] [µg/mL]	MBC [3] [µg/mL]	MBC [4] [µg/mL]	MIC [5] [µg/mL]	MBC [6] [µg/mL]	MIC [7] [µg/mL]	MBC [8] [µg/mL]	MIC [9] [µg/mL]	MBC [10] [µg/mL]	MIC [11] [µg/mL]	MBC [12] [µg/mL]	MIC [13] [µg/mL]	MBC [14] [µg/mL]	Ratio [15]	Ratio [16]	Ratio [17]	Ratio [18]	Ratio [19]	Ratio [20]	also measured
C/C(=N\NC(=N)N)c1sc(-c2ccc(C#CC3CCCCC3)cc2)nc1C	16 (≈ 42.2 µM)	2 (≈ 5.27 µM)	4 (≈ 10.5 µM)	16 (≈ 42.2 µM)	4 (≈ 10.5 µM)	4 (≈ 10.5 µM)	2 (≈ 5.27 µM)	2 (≈ 5.27 µM)	2 (≈ 5.27 µM)	2 (≈ 5.27 µM)	1 (≈ 2.63 µM)	2 (≈ 5.27 µM)	2 (≈ 5.27 µM)	2 (≈ 5.27 µM)	>100	>100	8	<=3	<=3	<=3	Ratio [21]: <=3; Ratio [22]: <=3; Ratio [23]: <=3; Ratio [24]: <=3; Activity [25]: 1.9 deltalog10CFU/ml; Activity [26]: 2.8 deltalog10CFU/ml; Activity [27]: 4.3 deltalog10CFU/ml; Activity [28]: Non-Toxic; Activity [29]: inactive; Activity [30]: Non-Toxic; selectivity ratio [31]: 7 to 31
C/C(=N\NC(=N)N)c1sc(-c2ccc(C#CC3CCCC3)cc2)nc1C	2 (≈ 5.47 µM)	2 (≈ 5.47 µM)	4 (≈ 10.9 µM)	2 (≈ 5.47 µM)	1 (≈ 2.74 µM)	2 (≈ 5.47 µM)	2 (≈ 5.47 µM)	2 (≈ 5.47 µM)	2 (≈ 5.47 µM)	2 (≈ 5.47 µM)	1 (≈ 2.74 µM)	4 (≈ 10.9 µM)	2 (≈ 5.47 µM)	2 (≈ 5.47 µM)	>100	>100	8	<=3	<=3	<=3	Ratio [21]: <=3; Ratio [22]: <=3; Ratio ([23]; read-out: Ratio): 4; Ratio [24]: <=3; Activity [32]: 3 deltalog10CFU/ml; Activity [33]: Non-Toxic; Activity [34]: inactive; Activity [30]: Non-Toxic; selectivity ratio [31]: 7 to 31; fold change (FC) [35]: 512
CC[C@H](C)[C@H](N)C1=N[C@H](C(=O)N[C@@H](CC(C)C)C(=O)N[C@H](CCC(=O)O)C(=O)N[C@H](C(=O)N[C@H]2CCCCNC(=O)[C@H](CC(N)=O)NC(=O)[C@@H](CC(=O)O)NC(=O)[C@H](Cc3cnc[nH]3)NC(=O)[C@@H](Cc3ccccc3)NC(=O)[C@H]([C@@H](C)CC)NC(=O)[C@@H](CCCN)NC2=O)[C@@H](C)CC)CS1 [BACITRACIN] ({Ileψ(thiazoline)Cys}-L[dE]IK[dOrn]I[dF]H[dD]N; lactam 4-C)	–	–	–	–	–	–	–	–	–	–	–	–	–	–	–	–	–	–	–	–	IC50 [36]: 5.6 µM
